Results as given in ChEMBL document CHEMBL1152767, “Synthesis and pharmacological evaluation of new arylpiperazines N-[4-[4-(aryl) piperazine-1-yl]-phenyl]-amine derivatives: putative role of 5-HT1A receptors” (2009).
Calls of active or inactive are those of the source. The calls are words filed in the database; no cut-off is given here.

System: Rattus norvegicus
Experiment: Anxiolytic activity in Wistar rat assessed as decrease in extracellular serotonin level in brain at 3 mg/kg, ip relative to control
Format: functional, organism-based
Design: dose 3 mg/kg
Conditions: not given
Procedure, shortened: (§1)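 Male Wistar rats dosed ip (vehicle saline/1% tween 80/1% DMSO), WAY-100635 0.5 mg/kg ip 15 min prior where used; decapitated 1 h after dosing, brains frozen at -80 °C. Tissue sonicated in 0.4 M perchloric acid, citrate/phosphate/EDTA added, centrifuged 12,000g at 4 °C; supernatant run on reversed-phase C18 HPLC with fluorescence detection (ex 280, em 340 nm).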

`CCOC(=O)Nc1ccc(N2CCN(c3ccccc3)CC2)cc1` was tested, and the Activity was “Active”.
In the case of `CCOC(=O)Nc1ccc(N2CCN(c3ccccc3OC)CC2)cc1`, the Activity was “Active”.

System: Rattus norvegicus
Experiment: Anxiolytic activity in Wistar rat assessed as number of entries into closed arms at 1 mg/kg, ip administered 60 mins before evaluation and measured during 5 mins by elevated plus-maze test
Format: functional
Conditions: route intraperitoneal
Procedure, shortened: (§2)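 Male Wistar rats, 6–8 weeks, 120–150 g, housed at 25 ± 2 °C with free food and water. Dosed ip at 2 ml/kg in saline with 1% tween 80 and 1% DMSO, which alone served as control; n = 8. Maze arms 50 × 10 cm, 50 cm above floor. Rat placed centrally facing an open arm, recorded by camera between 9:00 and 15:00 h.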

With `CN1C(=O)CN=C(c2ccccc2)c2cc(Cl)ccc21` [DIAZEPAM] the Activity was 10.13.

System: Rattus norvegicus
Experiment: Anxiolytic activity in Wistar rat assessed as time spent into open arms at 5 mg/kg, ip administered 60 mins before evaluation and measured during 5 mins by elevated plus-maze test
Format: functional
Conditions: route intraperitoneal
Procedure, shortened: as §2

For `O=C1CC2(CCCC2)CC(=O)N1CCCCN1CCN(c2ncccn2)CC1` [BUSPIRONE], the Activity was 85.56%.

System: Rattus norvegicus
Experiment: Anxiolytic activity in Wistar rat assessed as time spent into open arms at 1 mg/kg, ip administered 60 mins before evaluation and measured during 5 mins by elevated plus-maze test
Format: functional
Conditions: route intraperitoneal
Procedure, shortened: as §2

For `CN1C(=O)CN=C(c2ccccc2)c2cc(Cl)ccc21` [DIAZEPAM], the Activity was 105.36%.

System: Rattus norvegicus
Experiment: Anxiolytic activity in Wistar rat assessed as number of entries into closed arms at 3 mg/kg, ip administered 60 mins before evaluation and measured during 5 mins by elevated plus-maze test
Format: functional
Conditions: route intraperitoneal
Procedure, shortened: (§3)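 Male Wistar rats, 6–8 weeks, 120–150 g, given test agents ip (2 ml/kg; vehicle saline with 1% tween 80 and 1% DMSO) 60 min before testing; WAY-100635 0.5 mg/kg ip 15 min before treatment where used. Maze: two open, two closed arms 50 × 10 cm, raised 50 cm; rat placed centrally facing open arm; 5 min video recording; mean ± S.E.M., n = 8.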

Going from `COc1ccccc1N1CCN(c2ccc(NC(C)=O)cc2)CC1` to `CCOC(=O)Nc1ccc(N2CCN(c3ccccc3OC)CC2)cc1`, the Activity rises from 9.01 to 11.8.

First: CCOC(=O)Nc1ccc(N2CCN(CCc3ccccc3)CC2)cc1
Second: CC(=O)Nc1ccc(N2CCN(CCc3ccccc3)CC2)cc1
The Activity of the first is lower: 9.91 for the first, 10.26 for the second.

Compared with `CCOC(=O)Nc1ccc(N2CCN(c3ccccc3)CC2)cc1`, `CC(=O)Nc1ccc(N2CCN(c3ccccc3)CC2)cc1` is higher in Activity: 9.19 for the first, 10.08 for the second.

Going from `O=C(Nc1ccc(N2CCN(c3ccccc3)CC2)cc1)c1ccc(Cl)nc1` to `O=C(Nc1ccc(N2CCN(c3ccccc3Cl)CC2)cc1)c1ccc(Cl)nc1`, the Activity falls from 11.94 to 9.8.

First: COc1ccccc1N1CCN(c2ccc(NC(=O)c3ccc(Cl)nc3)cc2)CC1
Second: O=C(Nc1ccc(N2CCN(CCc3ccccc3)CC2)cc1)c1ccc(Cl)nc1
The Activity of the first is lower: 10.93 for the first, 11.17 for the second.

Going from `CC(=O)Nc1ccc(N2CCN(c3ccccc3Cl)CC2)cc1` to `CCOC(=O)Nc1ccc(N2CCN(c3ccccc3Cl)CC2)cc1`, the Activity falls from 12.3 to 9.75.

System: Rattus norvegicus
Experiment: Anxiolytic activity in ip dosed Wistar rat assessed as decrease in glyoxalase 1 activity in brain
Format: functional
Design: scale not given: the % may be the effect or the level left
Conditions: not given
Procedure, shortened: (§4)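 Rat brain homogenised at 20% in 0.1 M potassium phosphate pH 7.4 with 0.25 M sucrose; spun 800g then 10,500g (4 °C) to give post-mitochondrial supernatant for glutathione reductase, and further 36,000g 1 h for cytosol for glyoxalase 1 (modified Racker method); protein by Lowry with BSA standard.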

Going from `CCOC(=O)Nc1ccc(N2CCN(c3ccccc3)CC2)cc1` to `CCOC(=O)Nc1ccc(N2CCN(c3ccccc3OC)CC2)cc1`, the Activity falls from 20% to 17%.

System: Rattus norvegicus
Experiment: Anxiolytic activity in ip dosed Wistar rat assessed as decrease in glutathione reductase activity in brain
Format: functional
Design: scale not given: the % may be the effect or the level left
Conditions: not given
Procedure, shortened: as §4

Compared with `CCOC(=O)Nc1ccc(N2CCN(c3ccccc3)CC2)cc1`, `CCOC(=O)Nc1ccc(N2CCN(c3ccccc3OC)CC2)cc1` is lower in Activity: 15% for the first, 12% for the second.

System: Rattus norvegicus
Experiment: Anxiolytic activity in Wistar rat assessed as total number of entries at 1 mg/kg, ip administered 60 mins before evaluation and measured during 5 mins by elevated plus-maze test
Format: functional
Conditions: route intraperitoneal
Procedure, shortened: as §2

`CN1C(=O)CN=C(c2ccccc2)c2cc(Cl)ccc21` [DIAZEPAM] showed an Activity of 18.47.

System: Rattus norvegicus
Experiment: Anxiolytic activity in Wistar rat assessed as total number of entries at 5 mg/kg, ip administered 60 mins before evaluation and measured during 5 mins by elevated plus-maze test
Format: functional
Conditions: route intraperitoneal
Procedure, shortened: as §2

`O=C1CC2(CCCC2)CC(=O)N1CCCCN1CCN(c2ncccn2)CC1` [BUSPIRONE] gave an Activity of 14.26.

System: Rattus norvegicus
Experiment: Anxiolytic activity in Wistar rat assessed as number of entries into open arms at 1 mg/kg, ip administered 60 mins before evaluation and measured during 5 mins by elevated plus-maze test
Format: functional
Conditions: route intraperitoneal
Procedure, shortened: as §2

`CN1C(=O)CN=C(c2ccccc2)c2cc(Cl)ccc21` [DIAZEPAM] was tested, and the Activity was 45.16%.

System: Rattus norvegicus
Experiment: Anxiolytic activity in Wistar rat assessed as total number of entries at 3 mg/kg, ip administered 60 mins before evaluation and measured during 5 mins by elevated plus-maze test
Format: functional
Conditions: route intraperitoneal
Procedure, shortened: as §3

Compared with `COc1ccccc1N1CCN(c2ccc(NC(C)=O)cc2)CC1`, `CCOC(=O)Nc1ccc(N2CCN(c3ccccc3OC)CC2)cc1` is higher in Activity: 15.45 for the first, 18.21 for the second.

First: CCOC(=O)Nc1ccc(N2CCN(CCc3ccccc3)CC2)cc1
Second: CC(=O)Nc1ccc(N2CCN(CCc3ccccc3)CC2)cc1
The Activity of the first is lower: 13.85 for the first, 13.86 for the second.

Compared with `CCOC(=O)Nc1ccc(N2CCN(c3ccccc3)CC2)cc1`, `CC(=O)Nc1ccc(N2CCN(c3ccccc3)CC2)cc1` is lower in Activity: 15.48 for the first, 14.28 for the second.

Going from `O=C(Nc1ccc(N2CCN(c3ccccc3)CC2)cc1)c1ccc(Cl)nc1` to `O=C(Nc1ccc(N2CCN(c3ccccc3Cl)CC2)cc1)c1ccc(Cl)nc1`, the Activity falls from 16.46 to 12.98.

Compared with `COc1ccccc1N1CCN(c2ccc(NC(=O)c3ccc(Cl)nc3)cc2)CC1`, `O=C(Nc1ccc(N2CCN(CCc3ccccc3)CC2)cc1)c1ccc(Cl)nc1` is lower in Activity: 15.26 for the first, 14.48 for the second.

Going from `CC(=O)Nc1ccc(N2CCN(c3ccccc3Cl)CC2)cc1` to `CCOC(=O)Nc1ccc(N2CCN(c3ccccc3Cl)CC2)cc1`, the Activity falls from 16.82 to 13.98.

System: Rattus norvegicus
Experiment: Anxiolytic activity in Wistar rat assessed as blocked of time spent into open arms at 3 mg/kg, ip administered 60 mins before evaluation and measured during 5 mins by elevated plus-maze test in presence of 0.5 mg/kg, ip WAY-100635
Format: functional, organism-based
Conditions: not given
Procedure, shortened: as §3

In the case of `CCOC(=O)Nc1ccc(N2CCN(c3ccccc3)CC2)cc1`, the Activity was “inactive”.

System: Rattus norvegicus
Experiment: Anxiolytic activity in Wistar rat assessed as time spent into open arms at 3 mg/kg, ip administered 60 mins before evaluation and measured during 5 mins by elevated plus-maze test
Format: functional
Conditions: route intraperitoneal
Procedure, shortened: as §3

Going from `COc1ccccc1N1CCN(c2ccc(NC(C)=O)cc2)CC1` to `CCOC(=O)Nc1ccc(N2CCN(c3ccccc3OC)CC2)cc1`, the Activity rises from 58.77% to 84.36%.

First: CCOC(=O)Nc1ccc(N2CCN(CCc3ccccc3)CC2)cc1
Second: CC(=O)Nc1ccc(N2CCN(CCc3ccccc3)CC2)cc1
The Activity of the first is higher: 53.94% for the first, 53.67% for the second.

Going from `CCOC(=O)Nc1ccc(N2CCN(c3ccccc3)CC2)cc1` to `CC(=O)Nc1ccc(N2CCN(c3ccccc3)CC2)cc1`, the Activity falls from 87.6% to 62.67%.

Going from `O=C(Nc1ccc(N2CCN(c3ccccc3)CC2)cc1)c1ccc(Cl)nc1` to `O=C(Nc1ccc(N2CCN(c3ccccc3Cl)CC2)cc1)c1ccc(Cl)nc1`, the Activity falls from 56.94% to 53.67%.

Going from `COc1ccccc1N1CCN(c2ccc(NC(=O)c3ccc(Cl)nc3)cc2)CC1` to `O=C(Nc1ccc(N2CCN(CCc3ccccc3)CC2)cc1)c1ccc(Cl)nc1`, the Activity falls from 54.69% to 50.58%.

First: CC(=O)Nc1ccc(N2CCN(c3ccccc3Cl)CC2)cc1
Second: CCOC(=O)Nc1ccc(N2CCN(c3ccccc3Cl)CC2)cc1
The Activity of the first is lower: 57.3% for the first, 58.98% for the second.

System: Rattus norvegicus
Experiment: Anxiolytic activity in Wistar rat assessed as decrease in time spent into open arms treated ip 60 mins before evaluation and measured during 5 mins by elevated plus-maze test in presence of WAY-100635
Format: functional
Design: scale not given: the % may be the effect or the level left
Conditions: not given
Procedure, shortened: as §3

First: CCOC(=O)Nc1ccc(N2CCN(c3ccccc3)CC2)cc1
Second: CCOC(=O)Nc1ccc(N2CCN(c3ccccc3OC)CC2)cc1
The Activity of the first is higher: 35% for the first, 20% for the second.

System: Rattus norvegicus
Experiment: Anxiolytic activity in Wistar rat assessed as number of entries into open arms at 5 mg/kg, ip administered 60 mins before evaluation and measured during 5 mins by elevated plus-maze test
Format: functional
Conditions: route intraperitoneal
Procedure, shortened: as §2

With `O=C1CC2(CCCC2)CC(=O)N1CCCCN1CCN(c2ncccn2)CC1` [BUSPIRONE] the Activity was 37.52%.

System: Rattus norvegicus
Experiment: Anxiolytic activity in Wistar rat assessed as number of entries into closed arms at 5 mg/kg, ip administered 60 mins before evaluation and measured during 5 mins by elevated plus-maze test
Format: functional
Conditions: route intraperitoneal
Procedure, shortened: as §2

With `O=C1CC2(CCCC2)CC(=O)N1CCCCN1CCN(c2ncccn2)CC1` [BUSPIRONE] the Activity was 8.91.

System: Rattus norvegicus
Experiment: Anxiolytic activity in ip dosed Wistar rat assessed as decrease in extracellular serotonin level in brain coadministered with WAY-100635 relative to control
Format: functional
Design: scale not given: the % may be the effect or the level left
Conditions: not given
Procedure, shortened: as §1

First: CCOC(=O)Nc1ccc(N2CCN(c3ccccc3)CC2)cc1
Second: CCOC(=O)Nc1ccc(N2CCN(c3ccccc3OC)CC2)cc1
The Activity of the first is higher: 30% for the first, 24% for the second.

System: Rattus norvegicus
Experiment: Anxiolytic activity in Wistar rat assessed as decrease in extracellular serotonin level in brain at 3 mg/kg, ip in presence of WAY-100635 relative to control
Format: functional
Design: scale not given: the % may be the effect or the level left
Conditions: route intraperitoneal
Procedure, shortened: as §1

Compared with `CCOC(=O)Nc1ccc(N2CCN(c3ccccc3)CC2)cc1`, `CCOC(=O)Nc1ccc(N2CCN(c3ccccc3OC)CC2)cc1` is lower in Activity: 38% for the first, 32% for the second.

System: Rattus norvegicus
Experiment: Anxiolytic activity in Wistar rat assessed as number of entries into open arms at 3 mg/kg, ip administered 60 mins before evaluation and measured during 5 mins by elevated plus-maze test
Format: functional
Conditions: route intraperitoneal
Procedure, shortened: as §3

Compared with `COc1ccccc1N1CCN(c2ccc(NC(C)=O)cc2)CC1`, `CCOC(=O)Nc1ccc(N2CCN(c3ccccc3OC)CC2)cc1` is higher in Activity: 28.74% for the first, 35.23% for the second.

First: CCOC(=O)Nc1ccc(N2CCN(CCc3ccccc3)CC2)cc1
Second: CC(=O)Nc1ccc(N2CCN(CCc3ccccc3)CC2)cc1
The Activity of the first is higher: 28.49% for the first, 25.98% for the second.

Going from `CCOC(=O)Nc1ccc(N2CCN(c3ccccc3)CC2)cc1` to `CC(=O)Nc1ccc(N2CCN(c3ccccc3)CC2)cc1`, the Activity falls from 40.64% to 29.42%.

Compared with `O=C(Nc1ccc(N2CCN(c3ccccc3)CC2)cc1)c1ccc(Cl)nc1`, `O=C(Nc1ccc(N2CCN(c3ccccc3Cl)CC2)cc1)c1ccc(Cl)nc1` is lower in Activity: 27.48% for the first, 24.56% for the second.

Compared with `COc1ccccc1N1CCN(c2ccc(NC(=O)c3ccc(Cl)nc3)cc2)CC1`, `O=C(Nc1ccc(N2CCN(CCc3ccccc3)CC2)cc1)c1ccc(Cl)nc1` is lower in Activity: 28.42% for the first, 22.9% for the second.

First: CC(=O)Nc1ccc(N2CCN(c3ccccc3Cl)CC2)cc1
Second: CCOC(=O)Nc1ccc(N2CCN(c3ccccc3Cl)CC2)cc1
The Activity of the first is lower: 26.89% for the first, 30.27% for the second.
